Laboratory results as given in ChEMBL document CHEMBL3808369, “Identification of Cyproheptadine as an Inhibitor of SET Domain Containing Lysine Methyltransferase 7/9 (Set7/9) That Regulates Estrogen-Dependent Transcription” (J Med Chem, 2016).
Active and inactive are the calls of the source. The rule behind the calls is not given here.

What was measured:
[1] = target: T1, Histone-lysine N-methyltransferase SETD7 (Homo sapiens) (UniProt Q8WTS6); assay: Inhibition of Set7/9 in human MCF7 cells assessed as suppression of beta-estradiol-induced pS2 mRNA expression at 3 to 10 uM preincubated for 18 hrs followed by beta-estradiol addition measured after 24 hrs by RT-PCR analysis; format: cell-based; conditions: in the assay text read “preincubated for 24 hrs” for “preincubated for 18 hrs”
T1 sequence (whole entry): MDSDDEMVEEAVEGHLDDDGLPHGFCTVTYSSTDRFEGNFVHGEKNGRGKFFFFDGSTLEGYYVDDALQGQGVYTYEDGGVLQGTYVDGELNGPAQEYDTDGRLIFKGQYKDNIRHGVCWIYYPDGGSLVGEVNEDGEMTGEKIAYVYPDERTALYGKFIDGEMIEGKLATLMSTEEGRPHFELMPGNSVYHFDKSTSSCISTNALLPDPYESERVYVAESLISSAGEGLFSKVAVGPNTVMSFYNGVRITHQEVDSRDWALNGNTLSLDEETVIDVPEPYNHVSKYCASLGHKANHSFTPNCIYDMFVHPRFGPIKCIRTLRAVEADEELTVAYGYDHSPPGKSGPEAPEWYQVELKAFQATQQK
In short: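 MCF7 cells in estrogen-free medium were treated with compound for 24 h, then with 10 nM β-estradiol plus compound for a further 24 h. pS2 and GAPDH mRNA levels were measured by semiquantitative RT-PCR.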

[2] = target: T1, Histone-lysine N-methyltransferase SETD7 (Homo sapiens); assay: Inhibition of Set7/9 in human MCF7 cells assessed as suppression of beta-estradiol-induced ERE promoter activation at 3 to 10 uM preincubated for 18 hrs followed by beta-estradiol addition measured after 24 hrs by luciferase reporter gene assay; format: cell-based
In short: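 MCF7 cells were switched to estrogen-free medium (phenol red-free RPMI, 10% charcoal-stripped FBS) for 3 days, then transfected with pGL4-3×ERE-TA2 and hRuc-TK. After 6 h, compound was added. After 18 h more, cells received ± 10 nM β-estradiol for 24 h. Dual-luciferase readout: firefly normalized to Renilla, given as fold over unstimulated cells. Four independent assays, SD.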

MCF7 = assay: Effect on ERalpha expression in human MCF7 cells at 10 to 100 uM after 48 hrs by immunoblotting analysis; format: functional, cell-based
In short: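 MCF7 cells were treated with various concentrations for 48 h. Lysates were made in RIPA buffer with protease inhibitors, separated by SDS-PAGE, transferred to PVDF and immunoblotted for ERα with a rabbit polyclonal antibody. Detection was by chemiluminescence.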

[3] = target: T1, Histone-lysine N-methyltransferase SETD7 (Homo sapiens); assay: Inhibition of Set7/9 (unknown origin) expressed in Escherichia coli BL21 (DE3) by fluorogenic assay
[4] = target: T2, Histone-lysine N-methyltransferase SETD7 (Homo sapiens, UniProt Q8WTS6); assay: Inhibition of recombinant Set7/9 (unknown origin) expressed in Escherichia coli BL21 (DE3) using biotinylated histone H3-derived peptide/SAM as substrate by alphaLISA
T2 sequence (Q8WTS6 whole entry): T1 sequence (whole entry)

Row | SMILES | inhibition [1] | inhibition [2] | Activity (MCF7) | inhibition [3] | IC50 [4] [µM]
1 | CC/C(=C(\c1ccccc1)c1ccc(OCCN(C)C)cc1)c1ccccc1 | Active | Active | – | – | –
2 | O=C(c1ccc(F)cc1)C1CCN(CCn2c(=O)[nH]c3ccccc3c2=O)CC1 | – | – | inactive | inactive | –
3 | CC(=O)N1CCC(=C2c3ccccc3C=Cc3ccccc32)CC1 | – | – | – | – | > 100
4 | Cc1ccc(/C(=C\CN2CCCC2)c2ccccn2)cc1 | – | – | inactive | inactive | –
